Assays:
[1] = molecular target: T1, Serotonin 3 (5-HT3) receptor (Rattus norvegicus, UniProt P35563+Q9JJ16); assay: Compound was evaluated for its binding affinity for 5-hydroxytryptamine 3 receptor by measuring displacement [3H]GR-65630 in rat cerebral cortex.; assay type: tissue-based
T1 sequence (P35563 whole entry): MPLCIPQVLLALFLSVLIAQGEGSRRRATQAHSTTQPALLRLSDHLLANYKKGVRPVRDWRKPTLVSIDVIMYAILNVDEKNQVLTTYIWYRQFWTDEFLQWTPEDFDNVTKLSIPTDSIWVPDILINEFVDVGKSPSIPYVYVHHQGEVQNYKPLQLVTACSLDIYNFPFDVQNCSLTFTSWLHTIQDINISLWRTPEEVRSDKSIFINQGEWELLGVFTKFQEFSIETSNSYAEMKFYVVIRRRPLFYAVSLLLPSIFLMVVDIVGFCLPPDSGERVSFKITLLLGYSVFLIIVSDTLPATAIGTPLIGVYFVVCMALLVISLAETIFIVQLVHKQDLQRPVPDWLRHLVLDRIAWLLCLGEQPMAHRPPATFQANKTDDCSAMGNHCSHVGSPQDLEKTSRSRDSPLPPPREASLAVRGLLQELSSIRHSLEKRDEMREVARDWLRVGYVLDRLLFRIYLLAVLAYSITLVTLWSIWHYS
T1 sequence (Q9JJ16 whole entry): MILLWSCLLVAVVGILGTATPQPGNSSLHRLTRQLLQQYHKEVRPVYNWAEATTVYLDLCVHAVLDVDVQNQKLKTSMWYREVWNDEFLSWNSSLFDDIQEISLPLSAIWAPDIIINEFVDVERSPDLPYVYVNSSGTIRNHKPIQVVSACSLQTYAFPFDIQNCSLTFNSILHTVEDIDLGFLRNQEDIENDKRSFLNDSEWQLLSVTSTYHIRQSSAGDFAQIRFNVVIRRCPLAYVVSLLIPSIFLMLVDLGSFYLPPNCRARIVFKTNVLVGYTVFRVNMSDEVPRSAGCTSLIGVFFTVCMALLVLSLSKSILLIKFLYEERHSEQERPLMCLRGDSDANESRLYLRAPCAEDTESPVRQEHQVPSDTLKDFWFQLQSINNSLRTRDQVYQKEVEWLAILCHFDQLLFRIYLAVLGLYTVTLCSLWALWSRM

[2] = molecular target: Serotonin (5-HT) receptor; assay: Potency was evaluated on rabbit heart serotonergic receptors; set-up: species or system Oryctolagus cuniculus
[3] = molecular target: T2, Muscarinic acetylcholine receptor M1 (Rattus norvegicus, UniProt P08482); assay: Compound was evaluated for its binding affinity for Muscarinic acetylcholine receptor M1 by measuring displacement of [3H]- pirenzepine from rat hippocampus; assay type: tissue-based
T2 sequence (P08482 whole entry): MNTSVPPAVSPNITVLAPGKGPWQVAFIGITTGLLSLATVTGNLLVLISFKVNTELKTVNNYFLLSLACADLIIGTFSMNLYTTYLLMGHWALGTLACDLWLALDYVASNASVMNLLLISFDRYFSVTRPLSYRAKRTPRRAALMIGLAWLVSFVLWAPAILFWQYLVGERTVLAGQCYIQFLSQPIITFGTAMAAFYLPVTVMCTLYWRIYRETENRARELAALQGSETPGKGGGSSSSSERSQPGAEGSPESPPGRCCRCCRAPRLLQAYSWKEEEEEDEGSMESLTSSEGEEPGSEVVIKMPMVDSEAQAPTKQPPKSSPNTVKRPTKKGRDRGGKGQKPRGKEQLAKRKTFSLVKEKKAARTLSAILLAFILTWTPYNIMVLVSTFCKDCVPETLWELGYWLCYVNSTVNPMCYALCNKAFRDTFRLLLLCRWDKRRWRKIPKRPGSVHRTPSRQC
Summary of the method: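 Adult rat hippocampus homogenized 1:200 w/v in 50 mM Na/K phosphate pH 7.4 with 1 mM EDTA and 0.1 mM PMSF. 0.5 mg tissue competed against [3H]pirenzepine (0.7-1 nM) for 2 h 30 min at 25 °C. Bound separated by filtration on 0.3% polyethylenimine-treated GF/C filters. Atropine defined nonspecific binding.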

[4] = molecular target: T3, Muscarinic acetylcholine receptor M2 (Rattus norvegicus, UniProt P10980); assay: Compound was evaluated for its binding affinity for Muscarinic acetylcholine receptor M2 by measuring displacement of [3H]- NMS ligand from rat cardiac cells.
T3 sequence (P10980 whole entry): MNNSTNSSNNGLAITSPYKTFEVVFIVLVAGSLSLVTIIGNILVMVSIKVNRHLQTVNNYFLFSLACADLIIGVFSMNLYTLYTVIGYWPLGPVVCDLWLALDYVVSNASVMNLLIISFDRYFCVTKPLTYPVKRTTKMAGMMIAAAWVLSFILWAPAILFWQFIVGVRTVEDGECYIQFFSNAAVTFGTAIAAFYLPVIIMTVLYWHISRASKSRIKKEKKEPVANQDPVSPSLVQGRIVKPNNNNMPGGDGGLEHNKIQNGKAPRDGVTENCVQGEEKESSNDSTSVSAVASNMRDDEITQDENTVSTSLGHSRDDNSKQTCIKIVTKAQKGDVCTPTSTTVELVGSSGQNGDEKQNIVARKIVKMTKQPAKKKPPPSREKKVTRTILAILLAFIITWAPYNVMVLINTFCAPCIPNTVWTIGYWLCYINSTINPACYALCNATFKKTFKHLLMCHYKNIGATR
Summary of the method: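 Adult rat cardiac cells homogenized 1:200 w/v in 50 mM sodium phosphate pH 7.4. Competition run with 0.2 nM [3H]NMS, 0.5 mg tissue and varying unlabeled ligand concentrations for 1 h at 37 °C. Bound separated by GF/C filtration. Atropine used for nonspecific binding.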

[5] = molecular target: T1, Serotonin 3 (5-HT3) receptor; assay: Compound was evaluated for its binding affinity for 5-hydroxytryptamine 3 receptor by measuring displacement of [3H]granisetron from rat cerebral cortex; assay type: tissue-based
Summary of the method: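 Male Sprague-Dawley rat cerebral cortex homogenized in cold 50 mM HEPES pH 7.5, then washed three times by centrifugation (48000g, 4 °C); roughly 2.5 mg protein/mL. […] Filters were presoaked 2 h in 0.3% polyethylenimine. Nonspecific binding defined with 100 nM zacopride; bound counted by liquid scintillation.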

[6] = molecular target: T1, Serotonin 3 (5-HT3) receptor; assay: Compound was evaluated for its binding affinity for 5-hydroxytryptamine 3 receptor by measuring displacement [3H]GR-65630 in rat cerebral cortex; assay type: tissue-based

| SMILES | Ki [3] | Ki [4] | IC50 [5] | Ki [6] | further results |
| --- | --- | --- | --- | --- | --- |
| Cn1cc(-c2noc(C3CN4CCC3CC4)n2)c2ccccc21 (configuration not stated) |  |  |  |  | IC50 [1]: 0.0014 µM |
| O=C(OC1C2CC3CC1N2CC3=O)c1c[nH]c2ccccc12 (configuration not stated) |  |  |  |  | pA2 [2]: 9.8 |
| CN1CCN(c2nncc3ccccc23)CC1 | 10 µM | 38 µM | 0.01 µM |  |  |
| CN1[C@@H]2CC[C@H]1C[C@@H](OC(=O)c1cc(Cl)cc(Cl)c1)C2 [BEMESETRON] |  |  |  | 0.054 µM |  |
| CCN(CC)CCNC(=O)c1cc(Cl)c(N)cc1OC [METOCLOPRAMIDE] |  |  |  | 0.348 µM |  |

Now from value to compound, other results behind:

| Ki [3] | Ki [4] | IC50 [5] | Ki [6] | SMILES | further results |
| --- | --- | --- | --- | --- | --- |
| 62 µM | 80 µM | 0.036 µM |  | CN1CCN(c2cc(-c3ccccc3)cnn2)CC1 |  |
| 13 µM | 116 µM | 0.37 µM |  | CN1CCN(c2nnc(-c3ccccc3)c3ccccc23)CC1 |  |
| 15.6 µM | 71 µM | 0.425 µM |  | CN1CCN(c2ccc(-c3ccccc3)nn2)CC1 |  |
|  |  |  | 0.0032 µM | CN1[C@@H]2CC[C@H]1C[C@@H](OC(=O)c1c[nH]c3ccccc13)C2 [TROPISETRON] |  |
